The record followed here is PubChem BioAssay.

Assay [1] in a line: RPL19A-GFP modulators, yeast TOR pathway, confirmation, cell-based, S. cerevisiae, flow cytometry, cherry picks, mother/daughter gates (AID 2270;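 active = GFP response below 50% of the DMSO control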). The following applies: S. cerevisiae RPL19A-GFP strain, 3 h, at 10 µM, stronger effect = lower value, 100 = same GFP as DMSO wells. In general terms: Flow cytometry measures light scatter and fluorescence of single cells or particles in a stream.

Assay [2] is described as follows: LAP4-GFP expression modulators in yeast, confirmation, cell-based, cherry picks, flow cytometry, mother/daughter gates (AID 2271;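 active = GFP response above 150% of the DMSO control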;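 also: ratio of sample to DMSO plate mean so 100% equals DMSO level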). The following applies: S. cerevisiae LAP4-GFP strain, 3 h, at 10 µM, stronger effect = higher value, 100 means same as DMSO control. The method, boiled down: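 System – GFP-fusion yeast strain · Amount – 0.2 OD600 cells · Buffer or medium – SC growth medium · Dosing – single test-compound dose, 10 µM final · Schedule – 3 h treatment at 30 °C with rotation · Detection – GFP by flow cytometry · Read-out – per-gate (all, mother, daughter) GFP response vs DMSO · Benchmarks – positive rapamycin (400 ng/mL), negative DMSO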

Assay [3] in a line: modulators of MEP2-GFP levels in yeast, confirmation, S. cerevisiae, flow cytometry GFP, cherry picks (AID 2272;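 active = GFP response above 150% of the DMSO control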;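 also: ratio of well signal to plate DMSO mean so 100% equals DMSO level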). The settings on record: S. cerevisiae MEP2-GFP strain, 3 h, at 10 µM, stronger effect = higher value.
Assay [4] can be described thus: AGP1-GFP expression modulators, hit retest, confirmation, cell-based, flow cytometry, S. cerevisiae, cherry picks (AID 2273).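 Also: median GFP channel fluorescence over the whole cell population gate.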 The settings on record: S. cerevisiae AGP1-GFP strain, 3 h, at 10 µM.
A short description of assay [5]: modulators of CIT2-GFP expression in yeast, confirmation, S. cerevisiae, GFP fusion, cherry picks, mother/daughter gates (AID 2274). The settings on record: S. cerevisiae CIT2-GFP strain, flow cytometry, 3 h, at 10 µM, stronger effect = higher value.
Setting [6] is: measured here: daughter cell gate.
The mark [7] stands for this setting: measured here: mother cell gate.
The mark [8] stands for this setting: measured here: daughter cell gate response.
[9] abbreviates: measured here: mother cell gate response.

Activity calls are given as the source filed them.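 The calls were made as follows, unless noted: active = GFP response above 150% of the DMSO level; inconclusive = fewer than 70 events counted for a yeast strain; inactive = the rest.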

For the compound `COc1ccccc1-c1nnc(NC(=O)c2ccc(S(=O)(=O)N(C)Cc3ccccc3)cc2)o1`, the GFP response vs DMSO is 100% (inactive) in assay [1], 98.8% in assay [1] (setting [6]), 100% in assay [1] (setting [7]) and 104% (inactive) in assay [3]. Also, the GFP response relative to DMSO in assay [2] was 95.3% (inactive); in assay [2] (setting [8]), 95%; in assay [2] (setting [9]), 94.6%. The GFP response, % of DMSO was 98.9% (inactive) in assay [4], 97.8% (inactive) in assay [5], 98.3% in assay [5] (setting [6]) and 98% in assay [5] (setting [7]).

With `CC1(C)CC(=O)C(C(C2=C(O)CC(C)(C)CC2=O)c2cccs2)C(=O)C1` (configuration not stated), the GFP response vs DMSO in assay [1] is 100% (inactive); in assay [1] (setting [6]), 103%; in assay [1] (setting [7]), 101%; in assay [3], 97.5% (inactive). For the same compound, the GFP response relative to DMSO in assay [2] was 100% (inactive); in assay [2] (setting [8]), 102%; in assay [2] (setting [9]), 100%. For the same compound, the GFP response, % of DMSO in assay [4] is 94.3% (inactive); in assay [5] it was 101% (inactive); in assay [5] (setting [6]) it was 102%; in assay [5] (setting [7]) it was 99.1%.

Regarding `O=[N+]([O-])/C=C/c1cn(Cc2ccc(Cl)cc2)c2ccccc12`, the GFP response vs DMSO in assay [1] is 105% (inactive); in assay [1] (setting [6]), 102%; in assay [1] (setting [7]), 103%; in assay [3], 100% (inactive). The figures for the GFP response relative to DMSO in assay [2], in assay [2] (setting [8]) and in assay [2] (setting [9]) were 95% (inactive), 95.6% and 96.2%, respectively. In addition, the GFP response, % of DMSO is 98.3% (inactive) in assay [4], 106% (inactive) in assay [5], 106% in assay [5] (setting [6]) and 102% in assay [5] (setting [7]).

Consider `COc1ccc(-c2nn(-c3ccccc3)cc2C(=O)N/N=C/c2ccc([N+](=O)[O-])o2)cc1`, for which the GFP response vs DMSO in assay [1] is 103% (inactive); in assay [1] (setting [6]), 103%; in assay [1] (setting [7]), 103%; in assay [3], 100% (inactive). In addition, the GFP response relative to DMSO in assay [2] is 84.2% (inactive); in assay [2] (setting [8]), 92.5%; in assay [2] (setting [9]) it was 92.1%. Further, the GFP response, % of DMSO is 96.7% (inactive) in assay [4], 113% (inactive) in assay [5], 110% in assay [5] (setting [6]) and 115% in assay [5] (setting [7]).

On to `Cc1cc(C)c(C)c(S(=O)(=O)ON2C(=O)c3ccccc3C2=O)c1C`, for which the GFP response vs DMSO in assay [1] was 103% (inactive); in assay [1] (setting [6]), 97.5%; in assay [1] (setting [7]), 94.1%; in assay [3], 114% (inactive). Moreover, the GFP response relative to DMSO in assay [2] is 206% (active); in assay [2] (setting [8]) it was 170%; in assay [2] (setting [9]), 204%. For the same compound, the GFP response, % of DMSO in assay [4] was 97.3% (inactive); in assay [5], 105% (inactive); in assay [5] (setting [6]) it was 113%; in assay [5] (setting [7]), 91%.

With `Cc1ccc(-c2csc(NC(=O)c3cccs3)n2)cc1`, the GFP response vs DMSO in assay [1] was 98.8% (inactive); in assay [1] (setting [6]), 93.9%; in assay [1] (setting [7]), 99.6%; in assay [3], 112% (inactive). In addition, the results for the GFP response relative to DMSO in assay [2], in assay [2] (setting [8]) and in assay [2] (setting [9]) were 105% (inactive), 99.1% and 107%, respectively. In addition, the GFP response, % of DMSO in assay [4] is 98% (inactive); in assay [5] it was 94.4% (inactive); in assay [5] (setting [6]) it was 90.2%; in assay [5] (setting [7]) it was 94.4%.

Take `Cc1cccc(NC(=O)c2ccc([N+](=O)[O-])o2)c1`: the GFP response vs DMSO in assay [1] is 103% (inactive); in assay [1] (setting [6]) it was 105%; in assay [1] (setting [7]), 101%; in assay [3] it was 106% (inactive). Moreover, the GFP response relative to DMSO in assay [2] was 126% (inactive); in assay [2] (setting [8]), 115%; in assay [2] (setting [9]), 125%. In addition, the GFP response, % of DMSO in assay [4] was 96.2% (inactive); in assay [5], 105% (inactive); in assay [5] (setting [6]), 106%; in assay [5] (setting [7]), 101%.

Regarding `O=C1CC(SCc2nc3ccccc3[nH]2)C(=O)N1c1cccc(F)c1` (configuration not stated), the GFP response vs DMSO in assay [1] was 98.7% (inactive); in assay [1] (setting [6]), 99.3%; in assay [1] (setting [7]), 97.5%; in assay [3], 99.3% (inactive). Also, the results for the GFP response relative to DMSO in assay [2], in assay [2] (setting [8]) and in assay [2] (setting [9]) were 104% (inactive), 105% and 105%, respectively. In addition, the GFP response, % of DMSO in assay [4] was 102% (inactive); in assay [5] it was 103% (inactive); in assay [5] (setting [6]) it was 103%; in assay [5] (setting [7]), 103%.

With `Cc1ccc(NC(=O)ON=C2CCCC2)cc1`, the GFP response vs DMSO in assay [1] was 101% (inactive); in assay [1] (setting [6]), 104%; in assay [1] (setting [7]), 93.5%; in assay [3], 109% (inactive). For the same compound, the GFP response relative to DMSO in assay [2] was 122% (inactive); in assay [2] (setting [8]) it was 115%; in assay [2] (setting [9]) it was 121%. In addition, the GFP response, % of DMSO in assay [4] is 68.9% (inactive); in assay [5] it was 167% (active); in assay [5] (setting [6]) it was 150%; in assay [5] (setting [7]), 167%.

Regarding `Cn1nnnc1N=N/C(=N/Nc1ccccc1)c1ccccc1`, the GFP response vs DMSO was 97.6% (inactive) in assay [1], 96.1% in assay [1] (setting [6]), 97.3% in assay [1] (setting [7]) and 94.7% (inactive) in assay [3]. Also, the GFP response relative to DMSO in assay [2] was 110% (inactive); in assay [2] (setting [8]), 107%; in assay [2] (setting [9]) it was 115%. Besides, the GFP response, % of DMSO in assay [4] was 89.5% (inactive); in assay [5], 87.2% (inactive); in assay [5] (setting [6]) it was 88.4%; in assay [5] (setting [7]), 85.8%.

Consider `CCCCC(=O)NNC(=S)NC(=O)c1ccc(C)cc1`, for which the GFP response vs DMSO in assay [1] is 116% (inactive); in assay [1] (setting [6]), 111%; in assay [1] (setting [7]), 111%; in assay [3], 134% (inactive). The GFP response relative to DMSO in assay [2] was 249% (active); in assay [2] (setting [8]), 204%; in assay [2] (setting [9]) it was 233%. The GFP response, % of DMSO in assay [4] is 100% (inactive); in assay [5], 119% (inactive); in assay [5] (setting [6]), 114%; in assay [5] (setting [7]) it was 110%.

On to `NS(=O)(=O)c1ccc(S(=O)(=O)c2ccccc2)nc1`, for which the GFP response vs DMSO is 98.2% (inactive) in assay [1], 99.1% in assay [1] (setting [6]), 96.9% in assay [1] (setting [7]) and 102% (inactive) in assay [3]. The GFP response relative to DMSO in assay [2] is 97.9% (inactive); in assay [2] (setting [8]), 97.6%; in assay [2] (setting [9]) it was 97.2%. The GFP response, % of DMSO in assay [4] is 95.6% (inactive); in assay [5] it was 103% (inactive); in assay [5] (setting [6]), 105%; in assay [5] (setting [7]), 102%.
